# Laboratory results from PubChem BioAssay AID1885 (Broad Institute, 2009).
# Hit rate of the full screen: of about 300,000 compounds, about 4,400 (1.5%) were called active. The sample as a whole holds a higher share of actives than the screen did. Unmarked numbers belong to inactive results.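 How the source made its calls: active means mean inhibition across valid replicates above about 55% (limit read from the data); inconclusive means mean below that limit but half or more replicates reach it; inactive means mean below it, under half of replicates reach it.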
# Test: inhibitors of intracellular T. cruzi growth, primary screen, luminescence, NIH3T3 host cells (AID 1885);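 further: signal also drops with host cell toxicity which is not excluded here; 0% = plate median of DMSO wells and 100% = zero luminescence signal; higher percent means less beta-gal luminescence so fewer parasites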
# Conditions: T. cruzi beta-gal in NIH3T3, luminescence, 90 h; active compounds read high; concentration not given here
# How it was run: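 assay system = mouse NIH/3T3 fibroblasts infected with β-gal-expressing T. cruzi Tulahuen C4 | input = 5,000 NIH/3T3 host cells per well | buffer or medium = DMEM plus 2% FBS | timing = 3 h host attachment, then at least 90 h co-culture | measured by = GalScreen luminescence, 60 min | evaluation = luminescence reflecting intracellular parasite burden, expressed as percent inhibition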
row,SMILES,inhibition
1,CCOc1ccc(CN(CCCl)CCCl)cc1C(=O)OC,-1.04%
2,CC(C)Oc1cccc(C(=O)C2CCCN(C3CCOCC3)C2)c1 (stereo not given),-14%
3,Cc1ccc(C)c(NC2=NCCCS2)c1,8.9%
4,CN1C2C=C(N(C(=O)c3ccc(Cl)cc3)c3ccccc3)CC1CC2 (stereo not given),9.22%
5,CCCCCCCCCCCCn1ccc(=N)cc1,58.9% (active)
6,COc1ccccc1-n1c(O)c(C=NC2CC2)c(=O)[nH]c1=O,-10.6%
7,CCc1nc2ccccc2c(=O)n1-c1cccc(OC)c1,-3.64%
8,CC1=C(C(=O)Nc2ccccc2)SCCO1,-24.2%
9,CCOP(=O)(OCC)C(NC(=O)NC)C(N)=O (stereo not given),2.29%
10,COc1cccc(OC)c1C(=O)NC(=S)N1C[C@H]2C[C@H](C1)c1cccc(=O)n1C2,0.307%
11,COc1ccccc1N1CCN(C(CNC(=O)Oc2ccccc2)c2cccnc2)CC1 (stereo not given),61.2% (active)
12,CC1=CC(=Cc2sc3ccccc3[n+]2C)C=C(C)O1,81.1% (active)
13,C[C@@]1([C@@H](NP(=O)(c2ccccc2)c2ccccc2)c2ccccc2)C[C@H]1CCO,1%
14,COc1cccc(CN2CCCC(C(=O)c3ccccc3SC)C2)c1O (stereo not given),0.0491%
15,CC(C)c1ccc(-n2c(O)c(/C=N/N3CCOCC3)c(=O)[nH]c2=S)cc1,-9.55%
16,COc1ccc(CNCCc2ccc3c(c2)OCO3)c(OC)c1OC,50.2%
17,COc1ccc(-n2c(O)c(C(C)=Nc3ccc4c(c3)CCC4)c(=O)[nH]c2=O)cc1,-27.7%
18,COc1ccc(N2C(=O)/C(=C/c3ccco3)C(=O)NC2=S)cc1,-2.75%

row,SMILES,inhibition
1,O=C1N=c2ccccc2=C/C1=C\c1c(O)[nH]c(=S)[nH]c1=O,-14%
2,CC(=O)c1c(O)n(C2CCCCCC2)c(=O)[nH]c1=O,-10.9%
3,O=C(c1ccccc1[N+](=O)[O-])N1CCC2(CC1)OCCO2,-12.5%
4,COC(=O)C(c1ccccc1)N1CCCCCC1 (stereo not given),-2.88%
5,O=C(NC(c1ccc(Cl)cc1)P(=O)(Oc1ccccc1)Oc1ccccc1)OCc1ccccc1 (stereo not given),12.3%
6,C=CCN1C(=O)NC(=O)/C(=C/c2ccc(OCC(=O)Nc3ccc(C)cc3)cc2)C1=O,12.8%
7,CCN1CC2C3CCC(C)(O3)C2C1 (stereo not given),-4.25%
8,O=C(NCC(c1cccnc1)N1CCN(c2ccccc2)CC1)Oc1ccccc1 (stereo not given),64.2% (active)
9,CN1CCC(OC(=O)c2cccc(F)c2)CC1,58.3% (active)
10,CCC/C(=N\O)c1c[nH]c2ccccc12,-2.44%
11,c1ccc(CCN2CCC3(CC2)OCCO3)cc1,8.57%
12,COc1cc(C(c2c(O)c3ccccc3oc2=O)c2c(C)n(C)n(-c3ccccc3)c2=O)ccc1O (stereo not given),-33%
13,COc1ccc(Br)cc1CNCCc1cccc(Cl)c1,56.8% (active)
14,Cc1ccc(C2CN(C)CC2C(=O)c2ccc(F)cc2)cc1 (stereo not given),-5.25%
15,Cc1ccc(-c2nn(CCC#N)cc2C(=O)O)cc1C,-14.3%
16,COc1ccc(CNCCc2c[nH]c3ccccc23)cc1OC,8.16%
17,CCOc1ccc(-c2cc(C)[n+](CCN(CC)CC)c(-c3ccc(OCC)cc3)c2)cc1,64.1% (active)
